Measurements: ChEMBL document CHEMBL3217723, “Optimizing PK properties of cyclic peptides: the effect of side chain substitutions on permeability and clearance()” (Medchemcomm, 2012)
Where a SMILES comes first, the peptide text is derived from it. [ ]: non-standard residue; d: D form. The star is where a group is joined. NMeAbu(4-morpholino) = CN[C@@H](CCN1CCOCC1)C(=O)O; NMeY = CN[C@@H](Cc1ccc(O)cc1)C(=O)O; NMeCha = CN[C@@H](CC1CCCCC1)C(=O)O; NMeF = CN[C@@H](Cc1ccccc1)C(=O)O; NMeI = CC[C@H](C)[C@H](NC)C(=O)O; NMeD = CN[C@@H](CC(=O)O)C(=O)O; dNMeL = CN[C@H](CC(C)C)C(=O)O; Morpholide = C1CN(*)CCO1; NMeA = CN[C@@H](C)C(=O)O; Piperidide = C1CCN(*)CC1

Legend:
[1] = Intrinsic clearance in human liver microsomes by LC-MS/MS analysis; assay type: ADME; conditions: read-out: CLH
Method in brief: (§1)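 Compound at 1 µM with liver microsomes (CYP 0.25 µM) in 0.1 M potassium phosphate, pH 7.4, at 37 °C. Final solvent was 0.975% acetonitrile and 0.025% DMSO. Mix prewarmed 5 min, then started with 1.3 mM NADPH; no-NADPH controls were run. Sampled at 0–60 min into acetonitrile and followed by LC-MS/MS for substrate loss. T1/2 was scaled to CLint by the well-stirred model.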

[2] = Lipophilicity, log D of the compound at pH 7.4 by shake-flask method; assay type: physicochemical; conditions: buffer
[3] = AUC (0 to infinity) in male Wistar-Han rat at 1.48 mg/kg, iv; assay type: ADME, organism-based; design: time infinity, dose 1.48 mg/kg, route intravenous; conditions: plasma
Method in brief: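 Jugular vein-cannulated male Wistar-Hannover rats (230-250 g), n = 3, fed ad libitum; 30 s tail-vein injection in 10% SEDDS:90% sterile dextrose, 1:1 propylene glycol:20 mM sodium phosphate (pH 7.4), or 10% propylene glycol:90% 20 mM sodium phosphate (pH 7.4). Blood via cannula to 24 h, K2EDTA plasma, LC-MS/MS against standard curve; non-compartmental AUC0-∞ by linear trapezoid rule.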

[4] = Drug excretion in male Wistar-Han rat urine; assay type: ADME; conditions: read-out: Drug excretion
[5] = Plasma clearance in male Wistar-Han rat at 1.48 mg/kg, iv; assay type: ADME, organism-based; design: dose 1.48 mg/kg, route intravenous
Method in brief: (§2)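 Jugular vein-cannulated male Wistar-Hannover rats (230-250 g; n = 3) given a 30 s tail-vein bolus in SEDDS/dextrose or propylene glycol/20 mM sodium phosphate (pH 7.4) vehicles. Blood sampled 0.03–24 h via cannula into K2EDTA. Plasma proteins precipitated, LC-MS/MS. Non-compartmental: CLp = dose/AUC0-∞ (linear trapezoid); Vdss; T1/2 = 0.693/terminal log-linear slope.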

[6] = Terminal elimination half life in Wistar-Han rat at 1.48 mg/kg, iv; assay type: ADME, organism-based; design: dose 1.48 mg/kg, route intravenous; conditions: in vivo, read-out: beta t1/2 (converted)
Method in brief: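 Jugular vein-cannulated male Wistar-Hannover rats (230–250 g, n = 3) received a tail-vein bolus over 30 s. Vehicle depended on compound: SEDDS/dextrose or propylene glycol/20 mM sodium phosphate pH 7.4. Blood was drawn at 0.03–24 h into K2EDTA and the plasma analyzed by LC-MS/MS. Non-compartmental analysis gave T1/2 = 0.693/|terminal ln-slope|.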

[7] = Intrinsic clearance in rat liver microsomes by LC-MS/MS analysis; assay type: ADME; conditions: read-out: CLH; method in brief: as §1
[8] = AUC (0 to infinity) in male Wistar-Han rat at 10 mg/kg, po; assay type: ADME, organism-based; design: time infinity, dose 10 mg/kg, route oral; conditions: plasma
Method in brief: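 Jugular vein-cannulated male Wistar-Hannover rats (230-250 g), n = 3, fasted overnight and fed after the 4 h sample; oral dosing in the i.v. formulations, except the SEDDS formulation used 90% water. Serial blood 0.083–24 h, K2EDTA plasma, LC-MS/MS against standard curve; non-compartmental AUC0-∞ by linear trapezoid rule.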

[9] = Terminal elimination half life in Wistar-Han rat at 10 mg/kg, po; assay type: ADME, organism-based; design: dose 10 mg/kg, route oral; conditions: in vivo, read-out: beta t1/2 (converted)
Method in brief: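 Male Wistar-Hannover rats (230–250 g, n = 3), jugular-cannulated, were fasted overnight and dosed by oral gavage. Vehicle depended on compound: SEDDS/water or propylene glycol/sodium phosphate pH 7.4. Blood was collected at 0.083–24 h into K2EDTA and the plasma analyzed by LC-MS/MS. Terminal half-life came from the non-compartmental ln-concentration slope.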

[10] = Volume of distribution at steady state in male Wistar-Han rat at 1.48 mg/kg, iv; assay type: ADME, organism-based; design: dose 1.48 mg/kg, route intravenous; conditions: in vivo, read-out: Vdss; method in brief: as §2
[11] = Tmax in male Wistar-Han rat at 10 mg/kg, po; assay type: ADME, organism-based; design: dose 10 mg/kg, route oral; conditions: in vivo
[12] = Oral bioavailability in male Wistar-Han rat at 10 mg/kg; assay type: ADME, organism-based; conditions: in vivo
Method in brief: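 Male Wistar-Hannover rats (230-250 g, cannulated; n = 3) fasted overnight, fed after the 4 h sample, and dosed orally in the i.v. formulations or 10% SEDDS:90% water. Serial blood sampled 0.083–24 h into K2EDTA. Plasma measured by LC-MS/MS against a standard curve. Cmax and Tmax read from individual profiles; F = oral AUC0-∞ relative to i.v. AUC0-∞.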

[13] = Cmax in male Wistar-Han rat at 10 mg/kg, po; assay type: ADME, organism-based; design: dose 10 mg/kg, route oral; conditions: in vivo
[14] = Apparent permeability from apical to basolateral side in human Caco2 cells by LC-MS/MS analysis; assay type: ADME, cell-based; conditions: Caco-2

CC(C)C[C@@H]1NC(=O)[C@H](Cc2ccc(O)cc2)N(C)C(=O)[C@H]2CCCN2C(=O)[C@H](CC(C)C)NC(=O)[C@H](C)N(C)C(=O)[C@@H](CC(C)C)N(C)C1=O (cyclo(L[dNMeL][NMeA]L[dP][NMeY]))
CLint scaled [1]: 190 mL/min/kg | logD [2]: 3.64

CC(C)C[C@@H]1NC(=O)[C@H](Cc2ccc(O)cc2)N(C)C(=O)[C@H]2CCCN2C(=O)[C@H](CC(C)C)NC(=O)[C@H](CCN2CCOCC2)N(C)C(=O)[C@@H](CC(C)C)N(C)C1=O (cyclo(L[dNMeL][NMeAbu(4-morpholino)]L[dP][NMeY]))
CLint scaled [1]: 16 mL/min/kg | logD [2]: 2.79

CC(C)C[C@@H]1NC(=O)[C@H](Cc2ccc(O)cc2)N(C)C(=O)[C@H]2CCCN2C(=O)[C@H](CC(C)C)NC(=O)[C@H](CC2CCCCC2)N(C)C(=O)[C@@H](CC(C)C)N(C)C1=O (cyclo(L[dNMeL][NMeCha]L[dP][NMeY]))
logD [2]: 5.09

CC(C)C[C@@H]1NC(=O)[C@H](Cc2ccc(O)cc2)N(C)C(=O)[C@H]2CCCN2C(=O)[C@H](CC(C)C)NC(=O)[C@H](CC(=O)N2CCOCC2)N(C)C(=O)[C@@H](CC(C)C)N(C)C1=O (cyclo(L[dNMeL][NMeD](Morpholide)L[dP][NMeY]))
CLint scaled [1]: 57 mL/min/kg | logD [2]: 2.78

CC(C)C[C@@H]1NC(=O)[C@H](Cc2ccc(O)cc2)N(C)C(=O)[C@H]2CCCN2C(=O)[C@H](CC(C)C)NC(=O)[C@H](CC(=O)N2CCCCC2)N(C)C(=O)[C@@H](CC(C)C)N(C)C1=O (cyclo(L[dNMeL][NMeD](Piperidide)L[dP][NMeY]))
CLint scaled [1]: > 300 mL/min/kg | logD [2]: 3.77

CC(C)C[C@@H]1NC(=O)[C@H](Cc2ccc(O)cc2)N(C)C(=O)[C@H]2CCCN2C(=O)[C@H](CC(C)C)NC(=O)[C@H](CC(=O)O)N(C)C(=O)[C@@H](CC(C)C)N(C)C1=O (cyclo(L[dNMeL][NMeD]L[dP][NMeY]))
AUC(0-inf) [3]: 441 ng·h/mL | dose excreted [4]: < 1% | clearance [5]: 56.4 mL/min/kg | half-life [6]: 21.5 min | CLint scaled [7]: < 9 mL/min/kg | AUC(0-inf) [8]: 18.7 ng·h/mL | half-life [9]: 284 min | Vd [10]: 0.36 L/kg | Tmax [11]: 46.8 min | CLint scaled [1]: < 8 mL/min/kg | bioavailability [12]: 0.469% | Cmax [13]: 17.3 ng/mL | Papp A→B [14]: 0.36 ×10⁻⁶ cm/s | logD [2]: 0.477

CC(C)C[C@@H]1NC(=O)[C@H](Cc2ccc(O)cc2)N(C)C(=O)[C@H]2CCCN2C(=O)[C@H](CC(C)C)NC(=O)[C@H](Cc2ccccc2)N(C)C(=O)[C@@H](CC(C)C)N(C)C1=O (cyclo(L[dNMeL][NMeF]L[dP][NMeY]))
CLint scaled [1]: 170 mL/min/kg | logD [2]: 4.46

CC[C@H](C)[C@H]1C(=O)N[C@@H](CC(C)C)C(=O)N2CCC[C@@H]2C(=O)N(C)[C@@H](Cc2ccc(O)cc2)C(=O)N[C@@H](CC(C)C)C(=O)N(C)[C@H](CC(C)C)C(=O)N1C (cyclo(L[dNMeL][NMeI]L[dP][NMeY]))
CLint scaled [1]: > 300 mL/min/kg
